Data: publication PMC4112965 (Cell reports, 2014)

Key:
HFrD-fed rats = assay: High-fructose diet Sprague-Dawley rats, oral dosing once/day for 90 days; assay type: in vivo, rat
[1] = system: SREBP-1 maturation in liver; assay: High-fat and high-fructose diet rats, liver SREBP-1 maturation immunoblot; assay type: in vivo, rat; conditions: 10, 30 and 100 mg/kg; treated for the last 3 weeks of 18 weeks diet
In short: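 Rats were fed a high-fat plus high-fructose diet for 18 weeks and dosed once daily by oral gavage with vehicle or test compound over the final 3 weeks. Vehicle was 0.5% methylcellulose, 0.025% Tween-80 in water, with compound ground to a suspension. Animals were fasted 24 h and refed 12 h. Whole liver lysate and nuclear extract were immunoblotted for precursor and mature SREBP-1 plus control proteins.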

SREBP = assay: SRE-driven luciferase; assay type: cell-based, human; conditions: for concentrations giving a significant reduction in SREBP activity: HepG2, SRE-Luc, 100nM insulin 6 h; for effects on cell morphology or growth rate: HepG2 cells, concentrations of the SRE-Luc experiment
In short: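 Transfection of HepG2 cells used Lipofectamine LTX, with pSRE-Luc plus CMV-driven Renilla luciferase. Cells were serum-starved overnight with vehicle or graded concentrations of test compound, then stimulated with 100 nM insulin for 6 h. Firefly and Renilla luciferase were read by dual-reporter assay. Data were normalised to vehicle-treated samples; n=3, mean ± SD.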

[2] = system: Akt and S6K phosphorylation; assay: Immunoblot of Akt and S6K phosphorylation in response to insulin in HepG2 cells; assay type: cell-based, human
In short: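 HepG2 cells received vehicle or graded concentrations of test compound, then 100 nM insulin for 6 h. Cell lysates were immunoblotted for phosphorylation state and abundance of Akt and S6K.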

[3] = system: high-fructose diet (HFrD) fed rats; assay: High-fructose diet Sprague-Dawley rats, oral dosing once/day for one week; assay type: in vivo
[4] = In vivo pharmacologic and pharmacokinetic properties
casein kinase 2α = assay: In vitro protein kinase activity assay, casein kinase 2α; assay type: biochemical, human; conditions: PASK vs casein kinase 2α2
SREBP-1c maturation = assay: Immunoblot of precursor and mature SREBP-1c in HepG2 cells; assay type: cell-based, human
In short: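 HepG2 cells expressing GFP or 3xFlag-tagged precursor SREBP-1a or SREBP-1c were treated with test compound (30 and 50 μM), then 100 nM insulin for 6 h. Whole-cell lysate and nuclear extract were immunoblotted for precursor and mature SREBP-1c, and the mature:precursor ratio was determined.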

PASK = PASK (Homo sapiens, UniProt Q96RG2); assay: In vitro protein kinase activity assay, purified PASK; assay type: biochemical; conditions: 100μM
PASK, sequence (Q96RG2 whole entry): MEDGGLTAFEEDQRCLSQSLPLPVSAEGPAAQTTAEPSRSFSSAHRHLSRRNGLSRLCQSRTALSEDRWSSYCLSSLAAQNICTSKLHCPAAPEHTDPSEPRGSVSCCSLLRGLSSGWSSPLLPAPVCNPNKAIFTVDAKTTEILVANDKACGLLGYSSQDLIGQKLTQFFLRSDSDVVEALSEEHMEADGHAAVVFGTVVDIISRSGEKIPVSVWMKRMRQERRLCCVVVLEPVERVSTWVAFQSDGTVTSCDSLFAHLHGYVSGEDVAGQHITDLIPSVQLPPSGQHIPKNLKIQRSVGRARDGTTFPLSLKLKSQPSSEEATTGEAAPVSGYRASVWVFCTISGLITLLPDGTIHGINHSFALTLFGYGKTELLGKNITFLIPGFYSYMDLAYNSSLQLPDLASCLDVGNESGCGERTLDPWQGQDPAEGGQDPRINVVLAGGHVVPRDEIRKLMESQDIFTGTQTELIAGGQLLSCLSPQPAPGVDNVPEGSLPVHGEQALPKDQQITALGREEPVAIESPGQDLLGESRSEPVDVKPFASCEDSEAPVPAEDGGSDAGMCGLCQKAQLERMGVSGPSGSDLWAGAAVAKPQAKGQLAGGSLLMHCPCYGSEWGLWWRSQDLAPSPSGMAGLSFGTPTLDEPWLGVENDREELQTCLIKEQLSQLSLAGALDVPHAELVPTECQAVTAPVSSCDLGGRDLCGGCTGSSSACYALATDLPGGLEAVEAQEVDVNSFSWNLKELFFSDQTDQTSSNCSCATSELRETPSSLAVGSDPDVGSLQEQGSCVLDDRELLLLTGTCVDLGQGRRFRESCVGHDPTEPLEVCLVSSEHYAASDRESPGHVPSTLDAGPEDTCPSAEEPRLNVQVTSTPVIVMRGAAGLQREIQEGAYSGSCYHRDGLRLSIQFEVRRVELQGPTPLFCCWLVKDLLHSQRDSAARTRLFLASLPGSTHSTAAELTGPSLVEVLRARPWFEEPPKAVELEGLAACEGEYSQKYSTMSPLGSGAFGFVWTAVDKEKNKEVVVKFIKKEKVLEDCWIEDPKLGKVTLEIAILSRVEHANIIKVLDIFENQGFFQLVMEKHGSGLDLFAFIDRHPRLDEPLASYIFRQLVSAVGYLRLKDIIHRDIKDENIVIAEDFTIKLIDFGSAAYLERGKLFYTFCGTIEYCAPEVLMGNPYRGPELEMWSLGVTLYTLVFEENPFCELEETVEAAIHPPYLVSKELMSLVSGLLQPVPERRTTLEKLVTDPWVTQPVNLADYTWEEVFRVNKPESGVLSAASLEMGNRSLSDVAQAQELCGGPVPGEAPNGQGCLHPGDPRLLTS
In short: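 Purified PASK kinase activity measured with vehicle or test compound at the indicated concentrations. Activity is expressed as percent of vehicle-treated activity.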

HepG2 cells = assay: 14C-acetate incorporation into lipid; assay type: cell-based, human; conditions: 10 μM, HepG2, 14C-acetate
In short: (§1)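 HepG2 cells or rat primary hepatocytes were pre-treated overnight in serum-free medium with vehicle or 10 μM test compound. They then got fresh medium with vehicle or […] test compound plus 100 nM insulin for 6 h, labelled with 10 μCi/ml [1-14C]-acetate for the last 4 h. Lysis was in 0.5% Triton X-100, lipids were extracted with chloroform:methanol 2:1, and the organic phase was scintillation-counted. Counts were normalised to lysate protein; n=3, mean ± SD.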

50 other protein kinases = assay: In vitro specificity panel of 50 other protein kinases; assay type: biochemical, human; conditions: 100μM
Rat primary hepatocytes [5] = assay: 14C-acetate incorporation into lipids in rat primary hepatocytes; assay type: cell-based
In short: as §1

Rat primary hepatocytes [6] = assay: qRT-PCR of SREBP-1c target genes in insulin-stimulated rat primary hepatocytes; assay type: cell-based
In short: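 Rat primary hepatocytes were isolated, plated, and pre-treated 16 h with DMSO or test compound, then stimulated with insulin or vehicle over a 12 h time course. FASN, GCK and SREBP-1c mRNAs were measured by qRT-PCR, normalised to r36B4, with the vehicle-treated unstimulated group set as 1; n=3, mean ± SEM.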

adipose tissue = conditions: accompanied by decreased expression of SREBP-1; ref Pereira et al., 2013; cited from earlier work

CC(C)N(C)c1nc2cc(C(=O)O)ccc2nc1-c1ccc(F)cc1 [BioE-1115]
hepatic Fasn and Acc1 expression (HFrD-fed rats; 3 mg/kg, 90 days): significantly suppressed
hepatic Fasn and Acc1 expression (HFrD-fed rats; 10, 30 and 100 mg/kg, 90 days): restored to that in normal chow fed animals
serum glucose levels as measured by glycated hemoglobin (HbA1c) (HFrD-fed rats; 90-day study): decreased
expression of SREBP-1c or its target genes in abdominal fat (HFrD-fed rats; 90 days): no significant differences
expression of SREBP-1c or its target genes in gastrocnemius muscle (HFrD-fed rats; 90 days): no significant differences
body weight (HFrD-fed rats; after 51 days of dosing): no drug-dependent difference
body weight (HFrD-fed rats; after 90 days of dosing): no drug-dependent difference
serum triglycerides (HFrD-fed rats; after 90 days of treatment): significant dose-responsive decrease
overt toxicity upon extended treatment (HFrD-fed rats; doses 10–30 fold higher than those required for significant effects on lipogenic gene expression and serum triglycerides): no overt toxicity
serum triglycerides (HFrD-fed rats; interim timepoint of 45 days): significant dose-responsive decrease
SREBP-1 maturation in liver [1]: suppressed
concentrations giving a significant reduction in SREBP activity (SREBP): above 10 μM
effects on cell morphology or growth rate (SREBP): without any observable effects
phosphorylation of Akt or S6K in response to insulin [2]: neither compound impaired
hepatic expression of SREBP-1c target genes ([3]; 1 or 3 mg/kg oral once/day, one week): no difference from vehicle-treated rats
hepatic expression of Gpat1, Fasn and all other SREBP-1c target genes analyzed ([3]; 10, 30 and 100 mg/kg oral once/day, one week): dose-dependent suppression
HOMA-IR ([3]; calculated measure of insulin resistance): decreased in a dose-dependent manner
hepatic SREBP-1c and SREBP-1a mRNA ([3]; highest doses): modestly decreased
body weight ([3]; oral once/day, one week): Neither dose of BioE-1115 caused a significant change
hepatic TAG ([3]; oral once/day, one week): decrease
hepatic expression of HMG-CoA synthase 1 and SREBP-2 ([3]; oral once/day, one week): induced in a dose-dependent manner
liver weight ([3]; oral once/day, one week): Neither dose of BioE-1115 caused a significant change
serum TAG ([3]; oral once/day, one week): decreased in a dose-dependent manner
serum cholesterol ([3]; oral once/day, one week): basically unaffected
serum glucose ([3]; oral once/day, one week): significant decrease
serum insulin levels ([3]; oral once/day, one week): slightly lower
in vivo pharmacologic and pharmacokinetic properties relative to BioE-1197 [4]: more favorable
fold more potent as an inhibitor of PASK than of casein kinase 2α2 (casein kinase 2α): roughly 2500 fold
SREBP-1c maturation (mature:precursor SREBP-1c ratio) (SREBP-1c maturation; 30 and 50μM): suppressed

C[C@H]1CCCN1c1nc2cc(C(=O)O)ccc2nc1-c1ccc(F)cc1 [BioE-1197]
concentrations giving a significant reduction in SREBP activity (SREBP): > 3 µM
effects on cell morphology or growth rate (SREBP): without any observable effects
PASK activity at extremely high concentration (PASK): essentially completely inactivated
decrease in 14C incorporation into lipids (HepG2 cells): ~ 60%
phosphorylation of Akt or S6K in response to insulin [2]: neither compound impaired
hepatic expression of the gene encoding HMG-CoA reductase ([3]; oral once/day, one week): significantly decreased
activity of the majority of the 50 kinases (50 other protein kinases): either unaffected or only modestly inhibited
number of other kinases substantially inhibited (50 other protein kinases; of 50 kinases other than PASK): 8
suppression of SREBP-1c maturation compared with BioE-1428 (SREBP-1c maturation; quantified over five independent experiments): significantly more efficacious
insulin-induced increase in lipogenesis (14C-acetate incorporation into lipids) (Rat primary hepatocytes [5]): completely abolished
mRNA encoding SREBP-1c (Rat primary hepatocytes [6]; basal and insulin-stimulated conditions): significant decrease
insulin-induced increase in FASN and GCK mRNAs (Rat primary hepatocytes [6]; pre-treated 16 h, insulin over 12 h timecourse): either blunted or abolished

CO[C@H]1C[C@@H]2CC[C@@H](C)[C@@](O)(O2)C(=O)C(=O)N2CCCC[C@H]2C(=O)O[C@H]([C@H](C)C[C@@H]2CC[C@@H](O)[C@H](OC)C2)CC(=O)[C@H](C)/C=C(\C)[C@@H](O)[C@@H](OC)C(=O)[C@H](C)C[C@H](C)/C=C/C=C/C=C/1C [rapamycin]
lipogenesis in adipose tissue (adipose tissue): decreased lipogenesis
